# According to ChEMBL document CHEMBL4368905, “5,6,7,8-Tetrahydro-1,6-naphthyridine Derivatives as Potent HIV-1-Integrase-Allosteric-Site Inhibitors” (J Med Chem, 2019):
# pEC50, pIC50: −log10 of the molar value.
# What was measured:
# [1] = test system: Human immunodeficiency virus 1; assay: Antiviral activity against wild type HIV-1 NL4-3 infected in human MT2 cells after 5 days by dual luciferase reporter gene assay; type: functional, organism-based; details: Human immunodeficiency virus 1, NL4-3, MT2, 120 h
# How it was run: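 HIV-1 NL4-3 replication (viral outgrowth) in MT-2 cells. EC50 from multiple replicates.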
# [2] = Cytotoxicity against human MT2 cells assessed as reduction in cell viability after 4 days by XTT assay; type: cell-based
# How it was run: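 Cytotoxicity in MT-2 cells, test compound up to a maximal concentration of 40 μM.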
# [3] = Displacement of [3H]-2-tert-butoxy-2-(2-methyl-4-p-tolylquinolin-3-yl)acetic acid from LEDGF/p75 binding site of HIV1 integrase preincubated with radioligand for 1 hr followed by compound addition and measured after 1 hr by microbeta counting assay; design: species or system Human immunodeficiency virus 1
# How it was run: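 Displacement of tritiated ligand from the LEDGF/p75 binding site on integrase. IC50 from a single replicate.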
# [4] = Clearance in rat at 1 mg/kg, iv or 5 mg/kg, po by LC-MS/MS analysis; type: ADME, organism-based; details: in vivo
# How it was run: (§1)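 Rats dosed 1 mg/kg IV and 5 mg/kg PO. Clearance, Vss and oral bioavailability derived from these profiles.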
# [5] = Volume of distribution at steady state in rat at 1 mg/kg, iv or 5 mg/kg, po by LC-MS/MS analysis; type: ADME, organism-based; details: in vivo, read-out: Vdss; how it was run: as §1
# [6] = test system: Human immunodeficiency virus 1; assay: Antiviral activity against HIV-1 NL4-3 harboring integrase T124A mutant infected in human MT2 cells after 5 days by dual luciferase reporter gene assay; type: functional, organism-based; details: Human immunodeficiency virus 1, NL4-3, MT2, 120 h
# How it was run: (§2)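 NL4-3 HIV-1 carrying integrase substitutions engineered into the pol gene. The assay measures inhibition of viral outgrowth in MT-2 cell culture, and the value is reported as EC50.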
# [7] = test system: Human immunodeficiency virus 1; assay: Antiviral activity against HIV-1 NL4-3 harboring integrase T125A mutant infected in human MT2 cells after 5 days by dual luciferase reporter gene assay; type: functional, organism-based; details: Human immunodeficiency virus 1, NL4-3, MT2, 120 h; how it was run: as §2
# [8] = test system: Human immunodeficiency virus 1; assay: Antiviral activity against HIV-1 NL4-3 harboring integrase T124A/T125A double mutant infected in human MT2 cells after 5 days by dual luciferase reporter gene assay; type: functional, organism-based; details: Human immunodeficiency virus 1, NL4-3, MT2, 120 h; how it was run: as §2
# [9] = test system: Human immunodeficiency virus 1; assay: Antiviral activity against HIV-1 NL4-3 harboring integrase T124N mutant infected in human MT2 cells after 5 days by dual luciferase reporter gene assay; type: functional, organism-based; details: Human immunodeficiency virus 1, NL4-3, MT2, 120 h; how it was run: as §2
# [10] = test system: Human immunodeficiency virus 1; assay: Antiviral activity against HIV-1 NL4-3 harboring integrase T124A/T125N double mutant infected in human MT2 cells after 5 days by dual luciferase reporter gene assay; type: functional, organism-based; details: Human immunodeficiency virus 1, NL4-3, MT2, 120 h; how it was run: as §2
# [11] = Oral bioavailability in rat at 5 mg/kg by LC-MS/MS analysis; type: ADME, organism-based; details: in vivo; how it was run: as §1
# [12] = Metabolic stability in rat liver microsomes assessed as parent compound remaining at 0.5 uM after 10 mins in presence of NADPH by LC-MS/MS analysis; type: ADME, Microsome; details: read-out: Stability
# How it was run: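 Rat liver microsomes, compound at 0.5 μM, incubated 10 minutes. Read-out is percent of parent remaining.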
Compound,pEC50 [1],clearance [4] [mL/min/kg],Vd [5] [L/kg],CC50 at 96 h [2] [nM],pIC50 [3],further results
Cc1ccc(-c2c(C(OC(C)(C)C)C(=O)O)c(C)nc3ccccc23)cc1 (stereo not drawn),6.82,,,> 40000,,
Cc1ccc(-c2c3c(nc(C)c2C(OC(C)(C)C)C(=O)O)CCN(c2cccc(-c4ccccc4)c2)C3)cc1 (stereo not drawn),6.55,,,> 40000,6.37,
Cc1ccc(-c2c3c(nc(C)c2[C@H](OC(C)(C)C)C(=O)O)CCN(C(=O)CCc2ccccc2)C3)cc1,6.47,163,2,> 40000,6.12,
Cc1ccc(-c2c3c(nc(C)c2[C@H](OC(C)(C)C)C(=O)O)CCN(C(=O)NCc2ccccc2)C3)cc1,6.30,,,> 40000,6.51,
Cc1ccc(-c2c3c(nc(C)c2[C@H](OC(C)(C)C)C(=O)O)CCN(CCCc2ccccc2)C3)cc1,8.00,171,16,> 40000,7.15,pEC50 [6]: 7.77; pEC50 [7]: 7.68; pEC50 [8]: 7.47; pEC50 [9]: 7.70; pEC50 [10]: 7.51
Cc1ccc(-c2c3c(nc(C)c2[C@H](OC(C)(C)C)C(=O)O)CCN(c2ccc(-c4ccccc4)cc2)C3)cc1,6.49,,,> 40000,6.66,
Cc1ccc(-c2c3c(nc(C)c2[C@H](OC(C)(C)C)C(=O)O)CCN(Cc2ccccc2)C3)cc1,6.52,21,7,> 40000,6.08,bioavailability [11]: 35%
CC(=O)N1CCc2nc(C)c(C(OC(C)(C)C)C(=O)O)c(-c3ccc(C)cc3)c2C1 (stereo not drawn),5.72,,,> 40000,4.77,
Cc1ccc(-c2c3c(nc(C)c2[C@H](OC(C)(C)C)C(=O)O)CCN(CCOc2ccccc2)C3)cc1,6.70,,,> 40000,6.77,
Cc1ccc(-c2c3c(nc(C)c2[C@H](OC(C)(C)C)C(=O)O)CCN(C(=O)OCc2ccccc2)C3)cc1,6.64,118,19,> 40000,6.85,bioavailability [11]: 71%
COC(=O)N1CCc2nc(C)c(C(OC(C)(C)C)C(=O)O)c(-c3ccc(C)cc3)c2C1 (stereo not drawn),5.80,,,> 40000,5.38,
Cc1nc2c(c(-c3cc(F)c4c(c3C)CCCO4)c1[C@H](OC(C)(C)C)C(=O)O)CN(CCCc1ccccc1)CC2,8.40,82,6,> 40000,7.80,"pEC50 [7]: 8.15; pEC50 [8]: 8.22; pEC50 [9]: 8.22; remaining at 10 min, 0.5 µM [12]: 78%; bioavailability [11]: 10%"
CCCCCN1CCc2nc(C)c(C(OC(C)(C)C)C(=O)O)c(-c3ccc(C)cc3)c2C1 (stereo not drawn),6.68,,,> 40000,5.96,
Cc1ccc(-c2c3c(nc(C)c2[C@H](OC(C)(C)C)C(=O)O)CCN(CCc2ccccc2)C3)cc1,6.62,,,> 40000,6.07,
Cc1ccc(-c2c3c(nc(C)c2C(OC(C)(C)C)C(=O)O)CCN(C)C3)cc1 (stereo not drawn),5.68,,,> 40000,5.24,
Cc1ccc(-c2c3c(nc(C)c2C(OC(C)(C)C)C(=O)O)CCN(S(C)(=O)=O)C3)cc1 (stereo not drawn),5.59,,,> 40000,5.66,
Cc1ccc(-c2c3c(nc(C)c2[C@H](OC(C)(C)C)C(=O)O)CCN(c2ccccc2)C3)cc1,6.33,24,3,> 40000,6.64,

# The next lines start with results.
pEC50 [1],clearance [4] [mL/min/kg],Vd [5] [L/kg],Compound,CC50 at 96 h [2] [nM],pIC50 [3],further results
9.00,,,Cc1ccc(CCCN2CCc3nc(C)c([C@H](OC(C)(C)C)C(=O)O)c(-c4cc(F)c5c(c4C)CCCO5)c3C2)cc1F,> 40000,7.96,
9.00,,,Cc1nc2c(c(-c3cc(F)c4c(c3C)CCCO4)c1[C@H](OC(C)(C)C)C(=O)O)CN(CCCc1ccccc1F)CC2,> 40000,8.10,
8.70,,,Cc1ccccc1CCCN1CCc2nc(C)c([C@H](OC(C)(C)C)C(=O)O)c(-c3cc(F)c4c(c3C)CCCO4)c2C1,> 40000,7.72,
7.15,24,9,Cc1ccc(-c2c3c(nc(C)c2C(OC(C)(C)C)C(=O)O)CCN(Cc2ccccc2-c2ccccc2)C3)cc1 (stereo not drawn),> 40000,7.10,bioavailability [11]: 25%
7.41,152,66,Cc1ccc(-c2c3c(nc(C)c2C(OC(C)(C)C)C(=O)O)CCN(CCCC2CCCC2)C3)cc1 (stereo not drawn),> 40000,6.62,bioavailability [11]: 32%
6.92,,,Cc1ccc(-c2c3c(nc(C)c2[C@H](OC(C)(C)C)C(=O)O)CCN(C/C=C/c2ccccc2)C3)cc1,> 40000,6.80,
8.70,,,Cc1cccc(CCCN2CCc3nc(C)c([C@H](OC(C)(C)C)C(=O)O)c(-c4cc(F)c5c(c4C)CCCO5)c3C2)c1,> 40000,7.54,
8.40,,,Cc1nc2c(c(-c3cc(F)c4c(c3C)CCCO4)c1[C@H](OC(C)(C)C)C(=O)O)CN(CCCc1cccc(F)c1)CC2,> 40000,7.36,
8.40,92,1,Cc1nc2c(c(-c3cc(F)c4c(c3C)CCCO4)c1[C@H](OC(C)(C)C)C(=O)O)CN(CCCc1ccc(F)cc1)CC2,> 40000,7.82,"remaining at 10 min, 0.5 µM [12]: 78%; bioavailability [11]: 10%"
8.70,,,Cc1ccc(CCCN2CCc3nc(C)c([C@H](OC(C)(C)C)C(=O)O)c(-c4cc(F)c5c(c4C)CCCO5)c3C2)cc1,> 40000,7.92,
8.30,,,Cc1nc2c(c(-c3cc(F)c4c(c3C)CCCO4)c1[C@H](OC(C)(C)C)C(=O)O)CN(CC1CC1c1ccccc1)CC2 (mixture of isomers),> 40000,7.62,
7.24,,,"Cc1nc2c(c(-c3cc(F)c4c(c3C)CCCO4)c1[C@H](OC(C)(C)C)C(=O)O)CN(CCCc1ccncc1)CC2 (single isomer, unassigned; atropisomer)",> 40000,7.40,
7.28,,,Cc1nc2ccccc2c(-c2ccc3c4c(ccnc24)CCO3)c1[C@H](OC(C)(C)C)C(=O)O [BI-224436],> 40000,7.15,
